Diaphorase inh = counter-screen for diaphorase-based assays: diaphorase inhibitors and chemical oxidizers | diaphorase resazurin-to-resorufin fluorescence, NADH, 16 min; bacterial (C. kluyveri) enzyme, not human | inhibition, % at 20 µM | 190,000 tested, 0.69% active | AID 1217;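 active = primary screen inhibition at 20 µM above a set limit, cut at about 50% in these data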
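Assay system – diaphorase enzyme from Clostridium kluyveri · Amount – diaphorase 0.14 U/mL (working solution) · Times – reaction incubation of 16 min at room temperature · Controls – No-NADH positive control and DMSO neutral control · Signal – resorufin fluorescence 544/590 nm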
PfGluPho inh = PfG6PD (Plasmodium falciparum) enzyme inhibition; 350,000 tested, 0.78% active; PfGluPho enzyme, NADPH resazurin-diaphorase fluorescence; AID 504690; inhibition, % at 20 µM;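 active = inhibition reaching at least a set limit at 20 µM in the primary screen, cut at about 59% in these data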
G6PDH counter = counter-screen for G6PDH assay hits: L. mesenteroides G6PDH inhibition. Purified L. mesenteroides G6PDH, diaphorase/resazurin coupled fluorescence, 45 min. inhibition, % at 5 µM. 200,000 tested, 0.12% active; in the data active = inhibition above about 50%
HKDC1 inhibitor = blocks human hexokinase HKDC1 activity. Q2TB90. recombinant HKDC1, G6PDH/diaphorase resazurin coupled fluorescence. inhibition, % at 20 µM. 340,000 tested, 0.16% active;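 active = inhibition above about 35% when tested at 20 µM, limit read from the data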
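Incubation: 90 min at room temperature in dark / Material: recombinant HKDC1 (HK5) hexokinase enzyme, produced in-house / Quantity: enzyme 5 µg/mL final / Compound: one dose of 20 µM, 1% DMSO / Reagent: glucose and ATP substrates / Buffer or medium: Tris pH 8.0 buffer with MgCl2, Tween-20, BSA, BME / Technique: resorufin fluorescence at 613 nm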
PfGluPho conf = confirmation of Plasmodium falciparum G6PD inhibitors; shares compounds with PfGluPho inh; recombinant PfGluPho, NADPH-diaphorase-resazurin fluorescence; inhibition, % at 20 µM; 2,400 tested, 34% active; AID 504753;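 active = inhibition of at least 50% at 20 µM in any single replicate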
Diaph ctr 10uM = inhibits diaphorase or oxidizes, flagging false PfG6PD hits. shares compounds with PfGluPho inh. diaphorase-coupled resazurin reduction, fluorescence, NADPH 10 uM. inhibition, % at 20 µM. 820 tested, 39% active;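 active = average inhibition reaching 50% or more with the compound at 20 µM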;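 note: resorufin red fluorescence formed as diaphorase reduces resazurin using NADPH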
Diaph ctr 30uM = diaphorase inhibition or oxidation at 30 uM NADPH; shares compounds with PfGluPho inh; Diaphorase/resazurin coupled assay, resorufin fluorescence; inhibition, % at 20 µM; 820 tested, 29% active;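 active = inhibition averaging 50% or more, tested at 20 µM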
Each line names hits and unclear results; the compound was inactive in the other large screens (follow-up assays come after a bar, where shown). In the library only some 1.3% were active in any assay of this set; here they are far more common.

CNC(=O)/C(C#N)=C/c1ccc(-c2ccc(OC)cc2[N+](=O)[O-])o1	none
COc1c2ccoc2c(OC[C@@H](O)C(C)(C)O)c2oc(=O)ccc12	none
CN1C(=O)C(N=Nc2ccc([N+](=O)[O-])cc2)SC1=S (configuration not stated)	PfGluPho inh 105.8 (no result: Diaphorase inh, G6PDH counter) | PfGluPho conf 52.0 | Diaph ctr 10uM 54.0 | Diaph ctr 30uM inactive
Cc1ccccc1CS(=O)(=O)CCC(=O)NCCCN1CCN(c2ccccc2F)CC1	none
CCN(CC)c1ccc(C(=O)Nc2cccc(F)c2)cc1	none
Cc1[nH]n(-c2ccccc2)c(=S)c1C=Nc1cccc([N+](=O)[O-])c1	PfGluPho inh 110 | PfGluPho conf inactive
Cc1ccc(S(=O)(=O)N2CCOCC2)cc1NC(=O)COC(=O)c1ccc(Br)o1	none (no result: Diaphorase inh, G6PDH counter)
COc1ccccc1C(=O)COC(=O)/C(=C/c1ccccc1)NC(C)=O	none (no result: Diaphorase inh, G6PDH counter)
O=C1C=CC(=O)N1c1ccc2c(c1)Cc1cc(F)ccc1-2	PfGluPho inh 83.8 (no result: Diaphorase inh, G6PDH counter) | PfGluPho conf inactive
Cc1ccc(-c2cn3c(=S)[nH]nc3s2)cc1	PfGluPho inh 65 | PfGluPho conf inactive
Cc1ccc(C)c(CSC2=NCCN2S(=O)(=O)c2ccccc2)c1	PfGluPho inh 62 (no result: Diaphorase inh, G6PDH counter) | PfGluPho conf inactive
Cc1cccc(OCCC(=O)NCC(=O)Nc2cccc(C)c2C)c1	PfGluPho inh 105 | PfGluPho conf 91 | Diaph ctr 10uM 81 | Diaph ctr 30uM 67
COc1ccccc1CNC(=O)CCS(=O)(=O)c1ccc(Cl)cc1	none (no result: Diaphorase inh, G6PDH counter)
O=C(CSc1nc2ccccc2o1)N/N=C/c1ccco1	none (no result: Diaphorase inh, G6PDH counter)
COc1ccc(OC)c(NC(=O)CSc2ccc3nnc(-c4ccccn4)n3n2)c1	none (no result: Diaphorase inh, G6PDH counter)
COc1cccc(OCCNc2cc(Cl)ccc2[N+](=O)[O-])c1	PfGluPho inh 63 | PfGluPho conf inactive
C[n+]1cccc2c(Br)ccc([O-])c21	PfGluPho inh 114 (no result: Diaphorase inh, G6PDH counter) | PfGluPho conf inactive
CCSc1nc2nccnc2c(=O)[nH]1	none (no result: Diaphorase inh, G6PDH counter)
CCn1c(SCc2nc3scc(-c4ccccc4)c3c(=O)[nH]2)nnc1-c1cccs1	none | PfGluPho conf 49.0 | Diaph ctr 10uM inactive | Diaph ctr 30uM inactive
Cc1ccc(O)c(CNc2cccc3cccnc23)c1	none
C(=N\NC1=Nc2cccc3cccc1c23)/c1ccccn1	PfGluPho inh 65.3 | PfGluPho conf inactive
CCN=c1scc(C)n1/N=C/c1ccc(O)c(O)c1O	Diaphorase inh 78.8, PfGluPho inh 80.5 | PfGluPho conf 72.5 | Diaph ctr 10uM inactive | Diaph ctr 30uM inactive
CCNC(=S)N/N=C/c1cccc(OCc2c(F)cccc2Cl)c1	PfGluPho inh 60 | PfGluPho conf inactive
COc1ccccc1Nc1nnc(SCc2cc(=O)n3cc(C)ccc3n2)s1	PfGluPho inh 69 | PfGluPho conf inactive
CC1CCCC2(C1)NC(=S)N(c1ccccc1)N2 (configuration not stated)	none
COc1ccc(-c2cc3nc(C)cc(C)n3n2)cc1	PfGluPho inh 61 | PfGluPho conf inactive
COc1ccc(CNC(=O)c2ccc(S(=O)(=O)NCc3ccco3)cc2)cc1	none (no result: Diaphorase inh, G6PDH counter)
Cc1ccc(NS(=O)(=O)c2ccc(Br)cc2)nc1	none
CCS(=O)(=O)c1ccc2oc(Nc3ccc(C(C)C)cc3)nc2c1	PfGluPho inh 74.1 | PfGluPho conf inactive
Cc1cc(C)nc(NNS(=O)(=O)c2ccc(Cl)cc2)n1	PfGluPho inh 59 (no result: Diaphorase inh, G6PDH counter) | PfGluPho conf inactive
CC(C)c1ccc(/C=C(\NC(=O)c2ccccc2)C(=O)NCCCn2ccnc2)cc1	none (no result: Diaphorase inh, G6PDH counter)
COC(=O)c1ccc(NS(=O)(=O)NC(=O)c2cn(C)c3ccccc23)cc1	none (no result: Diaphorase inh, G6PDH counter)
CC(CNc1ccccc1O)C(=O)O (configuration not stated)	PfGluPho inh 93.6 | PfGluPho conf 70.1 | Diaph ctr 10uM inactive | Diaph ctr 30uM inactive
c1ccc2[nH]c(CSc3nnc(-c4ccncc4)o3)nc2c1	none
COC(=O)Cn1cc(/C=N/NC(=O)c2ccc(C#N)cc2F)c2ccccc21	none
O=C(NC(=S)Nc1cccc(Cl)c1Cl)C1CC1	none (no result: Diaphorase inh, G6PDH counter)
C#CCOCCOCCOCCNc1nc(N2CCN(C(=O)CCCCCCCCCCNC(=O)[C@H](CCCCN)n3cc(C[C@@H](C)CC)nn3)CC2)nc(N2CCN(C(=O)CCCCCCCCCCNC(=O)[C@H](CCCCN)n3cc(C[C@@H](C)CC)nn3)CC2)n1	PfGluPho inh 74 (no result: Diaphorase inh, G6PDH counter) | PfGluPho conf inactive
CCN1C(=O)[C@H]2[C@H]3CN=C(SC)N3[C@@](Cc3ccccc3)(C(=O)OC)[C@H]2C1=O	none (no result: Diaphorase inh, G6PDH counter)
CCOc1c(C)cnc2c1c(=O)n(Cc1ccc(Cl)cc1)c(=O)n2C	none (no result: Diaphorase inh, G6PDH counter)
CCc1ccc(Nc2n[n+](-c3ccccc3)c(-c3c(Cl)cccc3Cl)s2)cc1	PfGluPho inh 80 (no result: Diaphorase inh, G6PDH counter) | PfGluPho conf inactive
O=S(=O)(c1ccc2oc(=S)[nH]c2c1)N1CCOCC1	PfGluPho inh 66 (no result: Diaphorase inh, G6PDH counter) | PfGluPho conf inactive
N#C/C(=C/c1ccc(N2CCOCC2)o1)c1ccc(Cl)cc1	PfGluPho inh 77.8 | PfGluPho conf inactive
COc1cc2[nH]c(Cl)c([N+](=O)[O-])c2cc1OC	PfGluPho inh 104 (no result: Diaphorase inh, G6PDH counter) | PfGluPho conf inactive
CN(C(=O)c1sc2nc(N3CCCC3)c3c(c2c1N)CC(C)(C)OC3)c1ccccc1	PfGluPho inh 66 (no result: Diaphorase inh, G6PDH counter) | PfGluPho conf inactive
Cc1[nH]c2ccc(C(=O)OC(C)C(=O)NC3(C#N)CCCCC3)cc2c1C (configuration not stated)	none (no result: Diaphorase inh, G6PDH counter)
CC1=Nc2cccc3cccc(c23)N1	none
Cc1ccc(Nc2nnc(-c3ccc4c(c3)OCO4)o2)c(C)c1	PfGluPho inh 70 (no result: Diaphorase inh, G6PDH counter) | PfGluPho conf inactive
COc1ccc(C(CNC(=O)CCNS(=O)(=O)c2ccccc2)N2CCOCC2)cc1 (configuration not stated)	none (no result: Diaphorase inh, G6PDH counter, HKDC1 inhibitor)
O=[N+]([O-])c1ccc2c(c1)Cc1cc(F)ccc1-2	none (no result: Diaphorase inh, G6PDH counter)
Cc1ccccc1N/C(SCc1cccc(Br)c1)=C(/C#N)C(N)=O	PfGluPho inh 97.3 | PfGluPho conf 67.0 | Diaph ctr 10uM 60.6 | Diaph ctr 30uM inactive
CC1CCCCC12NC(=S)N(c1ccccc1)N2 (configuration not stated)	PfGluPho inh 60 (no result: Diaphorase inh, G6PDH counter) | PfGluPho conf inactive
N#Cc1csc(CCNC(=O)c2ccccc2)n1	none (no result: Diaphorase inh, G6PDH counter, HKDC1 inhibitor)
CCCc1nc(SCC(=O)c2ccccc2)c2c(=O)n(C)c(=O)n(C)c2n1	PfGluPho inh 71 | PfGluPho conf inactive
Cc1cc(C)cc(NC(=S)Nc2cccc3cnccc23)c1	none
COc1ccccc1NS(=O)(=O)c1cccc(NC(=O)c2cncc(Br)c2)c1	none (no result: Diaphorase inh, G6PDH counter)
